# Measured values gathered from unrelated publications.
# Lines come from different studies, so protocols differ.
# Target: Aurora kinase C (AURKC, Homo sapiens, UniProt Q9UQB9)
# One construct used (Q9UQB9 1-309): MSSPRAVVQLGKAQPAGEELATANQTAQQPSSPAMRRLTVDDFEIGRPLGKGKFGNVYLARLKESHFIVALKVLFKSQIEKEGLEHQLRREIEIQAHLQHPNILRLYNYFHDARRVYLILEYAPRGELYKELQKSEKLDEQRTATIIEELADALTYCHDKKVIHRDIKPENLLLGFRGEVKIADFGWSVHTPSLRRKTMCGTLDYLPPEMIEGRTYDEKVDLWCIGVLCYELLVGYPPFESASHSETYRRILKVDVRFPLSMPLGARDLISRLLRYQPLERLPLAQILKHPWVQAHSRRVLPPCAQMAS
SMILES,read-out,action,method,tested at,measurement,value
C#Cc1n[nH]c2c(-c3cn(C(C)c4ccccn4)c(=O)[nH]c3=O)cc(F)cc12 (stereo not shown),enzyme activity,inhibitor,,1 µM,inhibition,1.7%
Nc1ncc(-c2nc(N3CCOCC3)nc(N3CCOCC3)n2)c(C(F)F)n1,binding,,competition with immobilised ligand,10 µM,remaining binding,91%
Cn1cc(-c2cccc(N3CCc4c(sc5c4CC(C)(C)C5)C3=O)c2CO)cc(Nc2ccncn2)c1=O,enzyme activity,inhibitor,,1 µM,inhibition,5%
CC(C)(C)c1cc(C=C(C#N)C#N)cc(Br)c1O,enzyme activity,inhibitor,,0.5 µM,remaining activity,87.6%
Cn1cc(-c2cc(F)cc(N3CCn4c(cc5c4CCCC5)C3=O)c2CO)cc(Nc2ccc(N3CCN(C4COC4)CC3)cn2)c1=O,enzyme activity,inhibitor,,0.1 µM,inhibition,5%
N#CC1(c2ccccn2)CCN(Cc2cc(C(=O)O)c(=O)n3ccccc23)CC1,cell-free assay,,competition with immobilised ligand,1 µM,remaining binding,94%
COc1cc(Nc2ncc(F)c(Nc3ccc4c(n3)NC(=O)C(C)(C)O4)n2)cc(OC)c1OC,binding,,competition with immobilised ligand,10 µM,inhibition,95%
Cn1cncc1[C@](O)(COc1ccc(C#N)cc1-c1ccc(OC(F)(F)F)cc1)c1ccc(C#N)cc1,cell-free assay,,competition with immobilised ligand,1 µM,remaining binding,100%
O=c1[nH]c2ccccc2n1C1CCN(Cc2ccc(-c3[nH]c4cc5ncnc5cc4nc3-c3ccccc3)cc2)CC1,cell-free assay,,,0.5 µM,remaining signal,96%
COc1ncccc1-c1cnn2ccc(N3CCN(C(=O)OC(C)C)CC3)nc12,binding,,competition with immobilised ligand,1 µM,remaining binding,56%
